Assay results as given in ChEMBL document CHEMBL2021777 (J Med Chem, 2012).
Activity calls are given as the source filed them.

What was measured:
Rattus norvegicus = organism: Rattus norvegicus; assay: Selectivity ratio of Ki for rat alpha3beta4 to Ki for rat alpha4beta2
Method in brief: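 Ki values from [3H]epibatidine competition binding at heterologously expressed rat nAChR subtypes, using the PDSP protocol; selectivity taken as the α3β4/α4β2 Ki ratio.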

[1] = Displacement of [3H]Baclofen from GABA-B at 10 uM
[2] = target: T1, Neuronal acetylcholine receptor; alpha4/beta2 (Homo sapiens, UniProt P17787+P43681); assay: Partial agonist activity at human high sensitive alpha4beta2 nAChR expressed in SH-EP1 cells assessed as 86Rb+ ion efflux by flip-plate technique relative to sazetidine-A; type: functional, cell-based
Method in brief: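 86Rb+ ion flux in SH-EP1 cells stably transfected with separate human α4 and β2 subunit cDNAs, expressing a mixture of high- and low-sensitivity α4β2 nAChRs. Cells kept at low passage (1−26). Efficacy at the HS form extrapolated relative to a reference agonist defined as a 100% full agonist.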

[3] = target: T1, Neuronal acetylcholine receptor; alpha4/beta2; assay: Antagonist activity at human high sensitive and low sensitive alpha4beta2 nAChR expressed in SH-EP1 cells assessed as inhibition of carbamylcholine induced 86Rb+ ion efflux preincubated for 10 mins prior to carbamylcholine-induction measured after 5 mins by flip-plate technique relative to control; type: functional, cell-based
Method in brief: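 SH-EP1 human epithelial cells stably transfected with separate human α4 and β2 subunit cDNAs express a mixed population of high-sensitivity (2:3 α4:β2) and low-sensitivity (3:2) α4β2-nAChRs. Cells were kept at low passage (1−26 from frozen stocks). Function was read as 86Rb+ ion flux.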

[4] = target: Neuronal acetylcholine receptor; alpha3/beta4 (Rattus norvegicus, UniProt P04757+P12392); assay: Displacement of [3H] epibatidine from rat alpha3beta4 nAChR by beta scintillation counting; type: protein-complex assay
[5] = target: T2, Alpha-2A adrenergic receptor (Homo sapiens) (UniProt P08913); assay: Displacement of [3H]Clonidine from alpha2A adrenergic receptor at 10 uM
T2 sequence (whole entry): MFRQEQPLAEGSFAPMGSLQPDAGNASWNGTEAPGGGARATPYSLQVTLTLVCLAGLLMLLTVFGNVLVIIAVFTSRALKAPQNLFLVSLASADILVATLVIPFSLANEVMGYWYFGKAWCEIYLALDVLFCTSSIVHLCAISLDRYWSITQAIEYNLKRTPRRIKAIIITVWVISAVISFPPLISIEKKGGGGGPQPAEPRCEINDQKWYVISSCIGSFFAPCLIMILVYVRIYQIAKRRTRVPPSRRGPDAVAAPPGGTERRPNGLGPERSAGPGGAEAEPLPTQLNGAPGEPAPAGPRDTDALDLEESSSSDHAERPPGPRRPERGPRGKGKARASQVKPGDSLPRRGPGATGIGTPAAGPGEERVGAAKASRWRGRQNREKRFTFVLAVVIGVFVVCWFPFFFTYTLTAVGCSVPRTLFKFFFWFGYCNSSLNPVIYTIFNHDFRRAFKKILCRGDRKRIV

[6] = target: 5-hydroxytryptamine receptor 1D (Homo sapiens) (UniProt P28221); assay: Displacement of [3H][…] from 5-HT1D at 10 uM
[7] = target: Neuronal acetylcholine receptor; alpha4/beta2 (Rattus norvegicus, UniProt P09483+P12390); assay: Displacement of [3H] epibatidine from rat alpha4beta2 nAChR by beta scintillation counting; type: protein-complex assay
[8] = target: Sodium-dependent noradrenaline transporter (Homo sapiens) (UniProt P23975); assay: Displacement of [3H]Nisoxetine from NET at 10 uM
[9] = target: Neuronal acetylcholine receptor; alpha4/beta4 (Rattus norvegicus, UniProt P09483+P12392); assay: Displacement of [3H] epibatidine from rat alpha4beta4 nAChR by beta scintillation counting; type: protein-complex assay
[10] = target: Sodium-dependent dopamine transporter (Homo sapiens) (UniProt Q01959); assay: Displacement of [3H]WIN35428 from DAT at 10 uM
Mus musculus = assay: Antidepressant activity in BALB/cJ mouse assessed as decrease in immobility at 3 mg/kg, po administered 30 mins prior to testing measured for 6 mins by forced swim test; type: functional, organism-based; design: dose 3 mg/kg
Method in brief: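 Male BALB/cJ mice, 8−10 weeks old, housed four per cage on a 12 h light−dark cycle. Drug in injectable water was given by oral gavage (10 mL/kg). After 30 min, each mouse was placed in a glass cylinder with 12 cm of ~23 °C water, and floating immobility was timed over a 6 min trial. Analysis was by ANOVA with Fisher's PLSD post hoc test.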

[11] = target: Metabotropic glutamate receptor 5 (Homo sapiens) (UniProt P41594); assay: Displacement of [3H]MPEP from mGluR5 at 10 uM
[12] = target: T3, Alpha-2C adrenergic receptor (Homo sapiens) (UniProt P18825); assay: Displacement of [3H]Clonidine from alpha2C adrenergic receptor at 10 uM
T3 sequence (whole entry): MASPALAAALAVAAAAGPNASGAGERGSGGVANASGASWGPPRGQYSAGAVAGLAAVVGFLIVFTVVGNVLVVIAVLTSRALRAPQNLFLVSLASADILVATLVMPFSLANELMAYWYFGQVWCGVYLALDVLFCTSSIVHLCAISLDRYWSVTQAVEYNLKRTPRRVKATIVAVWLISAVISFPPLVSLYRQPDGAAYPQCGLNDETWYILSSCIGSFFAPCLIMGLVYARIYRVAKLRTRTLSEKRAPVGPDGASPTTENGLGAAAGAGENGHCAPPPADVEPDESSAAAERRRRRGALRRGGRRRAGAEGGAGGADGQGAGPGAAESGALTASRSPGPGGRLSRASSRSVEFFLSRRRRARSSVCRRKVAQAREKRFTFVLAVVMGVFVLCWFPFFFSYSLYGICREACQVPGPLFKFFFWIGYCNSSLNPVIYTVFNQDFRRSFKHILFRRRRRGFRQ

Cytochrome P450 1A2 = Cytochrome P450 1A2 (Homo sapiens, UniProt P05177); assay: Inhibition of CYP1A2 up to 10 uM; type: ADME
Method in brief: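 Percent inhibition of CYP isoforms (CYP1A, CYP2C9, CYP2C19, CYP2D6, CYP3A; CYP1A2 reported) with test compound at concentrations up to 10 μM.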

[13] = target: T4, Alpha-2B adrenergic receptor (Homo sapiens) (UniProt P18089); assay: Displacement of [3H]Clonidine from alpha2B adrenergic receptor at 10 uM
T4 sequence (whole entry): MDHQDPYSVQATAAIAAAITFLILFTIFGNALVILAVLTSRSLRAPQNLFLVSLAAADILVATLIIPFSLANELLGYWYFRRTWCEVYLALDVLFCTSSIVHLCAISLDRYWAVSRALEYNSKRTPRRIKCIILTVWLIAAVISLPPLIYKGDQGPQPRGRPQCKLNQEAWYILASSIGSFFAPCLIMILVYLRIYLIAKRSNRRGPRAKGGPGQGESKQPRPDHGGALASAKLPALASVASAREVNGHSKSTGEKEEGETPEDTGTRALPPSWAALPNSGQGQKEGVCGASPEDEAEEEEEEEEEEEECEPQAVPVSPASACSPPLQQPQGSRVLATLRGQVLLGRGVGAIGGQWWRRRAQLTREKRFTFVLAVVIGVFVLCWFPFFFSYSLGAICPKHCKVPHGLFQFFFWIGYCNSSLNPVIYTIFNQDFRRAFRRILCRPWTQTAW

Chain of Neuronal acetylcholine receptor; alpha3/beta4 (P04757 whole entry): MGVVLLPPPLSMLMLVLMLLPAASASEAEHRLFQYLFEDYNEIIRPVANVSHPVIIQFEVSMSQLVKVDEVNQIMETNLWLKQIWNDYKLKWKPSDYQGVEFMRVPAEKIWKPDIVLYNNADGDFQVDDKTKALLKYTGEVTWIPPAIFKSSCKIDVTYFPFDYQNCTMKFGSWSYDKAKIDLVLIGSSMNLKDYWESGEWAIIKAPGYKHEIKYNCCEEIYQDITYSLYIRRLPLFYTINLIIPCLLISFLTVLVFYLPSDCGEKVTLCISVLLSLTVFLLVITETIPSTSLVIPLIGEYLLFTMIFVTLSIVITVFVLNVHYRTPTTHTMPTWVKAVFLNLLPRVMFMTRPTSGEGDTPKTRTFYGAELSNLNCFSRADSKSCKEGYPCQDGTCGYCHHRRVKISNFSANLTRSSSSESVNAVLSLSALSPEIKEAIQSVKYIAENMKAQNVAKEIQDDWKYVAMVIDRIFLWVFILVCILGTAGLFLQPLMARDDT
Chain of Neuronal acetylcholine receptor; alpha3/beta4 (P12392 whole entry): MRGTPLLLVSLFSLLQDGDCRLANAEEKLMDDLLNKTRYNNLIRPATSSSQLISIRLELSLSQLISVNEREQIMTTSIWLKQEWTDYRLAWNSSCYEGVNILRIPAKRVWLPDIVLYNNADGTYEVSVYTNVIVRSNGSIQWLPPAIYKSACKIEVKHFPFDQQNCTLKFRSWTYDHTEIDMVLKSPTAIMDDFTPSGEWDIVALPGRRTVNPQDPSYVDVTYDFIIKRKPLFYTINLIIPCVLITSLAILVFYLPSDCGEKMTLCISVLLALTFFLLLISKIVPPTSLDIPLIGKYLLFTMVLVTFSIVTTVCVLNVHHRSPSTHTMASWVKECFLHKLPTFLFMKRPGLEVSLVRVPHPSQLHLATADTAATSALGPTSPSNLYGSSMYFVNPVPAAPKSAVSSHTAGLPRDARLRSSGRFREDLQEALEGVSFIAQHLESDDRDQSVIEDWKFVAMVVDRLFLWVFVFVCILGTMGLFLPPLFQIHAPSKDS
Chain of Sodium-dependent dopamine transporter (Homo sapiens) (Q01959 whole entry): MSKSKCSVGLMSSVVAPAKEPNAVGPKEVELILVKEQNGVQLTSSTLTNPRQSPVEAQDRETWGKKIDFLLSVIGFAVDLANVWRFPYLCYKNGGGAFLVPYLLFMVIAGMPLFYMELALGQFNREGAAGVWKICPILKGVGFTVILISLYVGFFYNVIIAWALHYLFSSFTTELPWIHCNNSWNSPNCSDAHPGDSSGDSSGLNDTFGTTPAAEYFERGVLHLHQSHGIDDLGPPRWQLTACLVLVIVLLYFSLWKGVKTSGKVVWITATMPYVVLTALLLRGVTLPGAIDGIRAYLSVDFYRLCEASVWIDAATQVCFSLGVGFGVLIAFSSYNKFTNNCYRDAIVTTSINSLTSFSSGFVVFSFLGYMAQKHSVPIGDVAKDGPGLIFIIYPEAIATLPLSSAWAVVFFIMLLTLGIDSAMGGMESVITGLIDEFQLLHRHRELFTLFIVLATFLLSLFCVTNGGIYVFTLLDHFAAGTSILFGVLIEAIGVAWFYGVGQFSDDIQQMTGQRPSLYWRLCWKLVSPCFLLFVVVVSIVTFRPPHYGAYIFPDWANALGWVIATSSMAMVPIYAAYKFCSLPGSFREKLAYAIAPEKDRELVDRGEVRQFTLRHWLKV
Chain of Neuronal acetylcholine receptor; alpha4/beta2 (Rattus norvegicus, UniProt P09483+P12390) (P09483 whole entry): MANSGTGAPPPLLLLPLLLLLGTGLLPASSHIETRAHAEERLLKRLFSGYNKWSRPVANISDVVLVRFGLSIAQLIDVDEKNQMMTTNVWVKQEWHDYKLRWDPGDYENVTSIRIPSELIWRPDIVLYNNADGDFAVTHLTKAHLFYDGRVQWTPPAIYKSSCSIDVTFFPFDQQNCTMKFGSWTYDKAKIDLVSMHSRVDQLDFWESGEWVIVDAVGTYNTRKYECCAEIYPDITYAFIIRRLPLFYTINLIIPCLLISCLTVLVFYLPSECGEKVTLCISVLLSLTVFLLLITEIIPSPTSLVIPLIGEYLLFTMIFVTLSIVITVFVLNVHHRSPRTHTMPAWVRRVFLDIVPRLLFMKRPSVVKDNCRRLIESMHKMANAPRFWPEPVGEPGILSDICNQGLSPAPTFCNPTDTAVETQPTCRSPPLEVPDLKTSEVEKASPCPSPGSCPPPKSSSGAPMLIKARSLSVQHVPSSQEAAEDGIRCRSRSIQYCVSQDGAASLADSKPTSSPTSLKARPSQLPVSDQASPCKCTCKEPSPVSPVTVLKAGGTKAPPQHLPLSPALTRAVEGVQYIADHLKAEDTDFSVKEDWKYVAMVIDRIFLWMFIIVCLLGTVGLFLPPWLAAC
Chain of Neuronal acetylcholine receptor; alpha4/beta2 (Rattus norvegicus, UniProt P09483+P12390) (P12390 whole entry): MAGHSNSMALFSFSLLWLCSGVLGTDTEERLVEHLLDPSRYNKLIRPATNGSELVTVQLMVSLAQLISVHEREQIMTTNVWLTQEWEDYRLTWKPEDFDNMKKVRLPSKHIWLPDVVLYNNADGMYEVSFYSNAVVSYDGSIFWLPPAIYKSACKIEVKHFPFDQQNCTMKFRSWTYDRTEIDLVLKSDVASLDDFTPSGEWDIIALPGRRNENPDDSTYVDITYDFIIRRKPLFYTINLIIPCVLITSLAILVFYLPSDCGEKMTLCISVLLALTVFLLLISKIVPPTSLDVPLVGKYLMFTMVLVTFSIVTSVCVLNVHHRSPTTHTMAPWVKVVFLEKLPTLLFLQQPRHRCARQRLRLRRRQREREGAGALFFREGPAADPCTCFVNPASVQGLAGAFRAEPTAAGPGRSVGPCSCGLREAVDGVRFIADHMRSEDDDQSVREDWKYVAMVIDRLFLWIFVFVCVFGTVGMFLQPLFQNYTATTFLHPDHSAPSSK
Chain of Sodium-dependent noradrenaline transporter (Homo sapiens) (P23975 whole entry): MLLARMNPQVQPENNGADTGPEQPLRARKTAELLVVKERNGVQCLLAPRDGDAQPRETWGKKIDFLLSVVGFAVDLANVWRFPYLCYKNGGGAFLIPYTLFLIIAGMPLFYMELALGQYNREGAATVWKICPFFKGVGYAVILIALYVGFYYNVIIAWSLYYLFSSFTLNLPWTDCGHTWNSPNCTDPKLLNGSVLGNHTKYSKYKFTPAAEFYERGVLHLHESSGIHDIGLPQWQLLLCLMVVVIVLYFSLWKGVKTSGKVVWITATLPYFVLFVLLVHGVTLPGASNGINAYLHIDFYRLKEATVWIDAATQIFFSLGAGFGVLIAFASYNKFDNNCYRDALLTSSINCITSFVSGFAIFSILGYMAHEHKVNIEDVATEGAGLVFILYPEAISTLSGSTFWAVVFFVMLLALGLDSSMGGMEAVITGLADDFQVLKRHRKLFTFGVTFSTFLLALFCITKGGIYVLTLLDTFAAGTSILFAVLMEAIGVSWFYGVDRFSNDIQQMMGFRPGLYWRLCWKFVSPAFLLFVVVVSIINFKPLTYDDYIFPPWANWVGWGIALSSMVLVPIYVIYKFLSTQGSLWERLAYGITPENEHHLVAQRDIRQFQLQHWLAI
Chain of 5-hydroxytryptamine receptor 1D (Homo sapiens) (P28221 whole entry): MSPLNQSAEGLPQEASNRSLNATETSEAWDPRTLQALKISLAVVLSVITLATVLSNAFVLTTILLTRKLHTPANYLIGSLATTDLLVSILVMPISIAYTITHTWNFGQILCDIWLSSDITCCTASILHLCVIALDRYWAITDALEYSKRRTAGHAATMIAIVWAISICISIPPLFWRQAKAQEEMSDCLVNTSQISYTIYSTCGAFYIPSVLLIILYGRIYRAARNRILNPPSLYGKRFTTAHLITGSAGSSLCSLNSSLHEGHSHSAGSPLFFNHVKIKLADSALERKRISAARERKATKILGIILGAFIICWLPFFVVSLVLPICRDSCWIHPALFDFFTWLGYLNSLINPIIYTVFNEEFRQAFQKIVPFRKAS
Chain of Cytochrome P450 1A2 (P05177 whole entry, canonical isoform): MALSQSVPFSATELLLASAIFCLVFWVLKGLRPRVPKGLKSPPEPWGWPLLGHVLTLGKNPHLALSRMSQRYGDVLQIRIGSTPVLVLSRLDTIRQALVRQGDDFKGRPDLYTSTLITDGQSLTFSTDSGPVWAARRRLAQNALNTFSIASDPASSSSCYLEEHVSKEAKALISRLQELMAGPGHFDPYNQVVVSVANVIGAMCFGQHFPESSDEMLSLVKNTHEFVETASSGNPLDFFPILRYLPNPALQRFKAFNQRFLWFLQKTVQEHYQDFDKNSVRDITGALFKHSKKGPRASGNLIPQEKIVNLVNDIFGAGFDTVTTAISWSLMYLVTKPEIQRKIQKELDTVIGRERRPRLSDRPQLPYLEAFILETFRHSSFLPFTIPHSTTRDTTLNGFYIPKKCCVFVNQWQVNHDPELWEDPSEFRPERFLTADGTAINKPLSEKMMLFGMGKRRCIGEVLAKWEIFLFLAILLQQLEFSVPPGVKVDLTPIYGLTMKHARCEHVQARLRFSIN
Chain of Neuronal acetylcholine receptor; alpha4/beta4 (P09483 whole entry): as the sequence (P09483 whole entry) above
Chain of Neuronal acetylcholine receptor; alpha4/beta4 (P12392 whole entry): as the sequence (P12392 whole entry) above

Row | SMILES | Ratio Ki (Rattus norvegicus) | inhibition [1] | Efficacy [2] | Efficacy [3] | Ki [4] | inhibition [5] | inhibition [6] | Ki [7] | inhibition [8] | Ki [9] | inhibition [10] | Activity (Mus musculus) | inhibition [11] | inhibition [12] | inhibition (INH) (Cytochrome P450 1A2) | inhibition [13]
1 | COCC[C@H]1C[C@@H]1c1cncc(OC[C@@H]2CCN2)c1 | > 100000 | 3.2% | 60% | 71% | > 10000 nM | 9.7% | 1.2% | 0.1 nM | -0.2% | 50.2 nM | 21.7% | Active | 5.1% | 30.6% | 70% | 16.4%
2 | CNC(=O)OCC[C@H]1C[C@@H]1c1cncc(OC[C@@H]2CCN2)c1 | > 100000 | – | 77% | 85% | > 10000 nM | 15.5% | – | 0.6 nM | 69.6% | 441 nM | 63% | – | – | 42% | 80% | 12.4%
3 | OCC[C@H]1C[C@@H]1c1cncc(OC[C@@H]2CCN2)c1 | 65200 | 8.9% | 92% | 63% | 6520 nM | -5.3% | 5.6% | 0.1 nM | – | – | 43.7% | Active | 9.1% | 17.6% | – | 9.9%
